# According to ChEMBL document CHEMBL3352716 (ACS Med Chem Lett, 2014):
# Tests used:
# Bel-7402 = experiment: Selectivity index, ratio of IC50 for human L02 cells to ratio of IC50 for human Bel-7402 cells; format: functional
# Summary of the method: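 Selectivity index is IC50 on normal L-02 liver cells divided by IC50 on Bel-7402 tumour cells. Both IC50 values come from MTT survival curves after 72 h exposure.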
# NCI-H460 = experiment: Anticancer activity against human NCI-H460 cells by MTT assay; format: functional, cell-based
# Summary of the method: (§1)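 MTT cytotoxicity run on paired parental and transporter-overexpressing lines: SW620 vs ABCB1-overexpressing SW620/AD300, and NCI-H460 vs ABCG2-overexpressing NCI-H460/MX20. IC50 is the concentration inhibiting 50% of cell growth. Concentrations tested up to 100 μM.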
# [1] = Anticancer activity against human Bel7402 cells assessed as growth inhibition by MTT assay; format: functional, cell-based; settings: Bel-7402
# Summary of the method: (§2)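 Toxicity compared on human normal liver L-02 cells and human liver cancer Bel-7402 cells run side by side. Survival curves by MTT after 72 h treatment. IC50 is the concentration inhibiting 50% of cell growth.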
# [2] = Anticancer activity against ABCG2-overexpressing human NCI-H460/MX20 cells by MTT assay; format: functional, cell-based; summary of the method: as §1
# [3] = Cytotoxicity against human L02 cells by MTT assay; format: cell-based; summary of the method: as §2
# [4] = Anticancer activity against ABCB1-overexpressing human SW620/AD300 cells by MTT assay; format: functional, cell-based; settings: SW-620; summary of the method: as §1
# SW-620 = experiment: Anticancer activity against human SW620 cells by MTT assay; format: functional, cell-based; summary of the method: as §1
# MCF7 = experiment: Antiproliferative activity against human MCF7 cells assessed as growth inhibition after 72 hrs by MTT assay; format: functional, cell-based; settings: MCF7, 72 h
# Summary of the method: (§3)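 MTT proliferation assay on human K562 leukaemia, MCF-7 breast adenocarcinoma, Bel-7402 hepatocellular carcinoma and MGC-803 gastric cancer cells. Drug exposure 72 h. IC50 is the concentration inhibiting 50% of cell growth. Means ± SD, n = 3.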
# MGC-803 = experiment: Antiproliferative activity against human MGC803 cells assessed as growth inhibition after 72 hrs by MTT assay; format: functional, cell-based; settings: MGC-803, 72 h; summary of the method: as §3
# K562 = experiment: Antiproliferative activity against human K562 cells assessed as growth inhibition after 72 hrs by MTT assay; format: functional, cell-based; settings: K562, 72 h; summary of the method: as §3
# [5] = Antiproliferative activity against human Bel7402 cells assessed as growth inhibition after 72 hrs by MTT assay; format: functional, cell-based; settings: Bel-7402, 72 h; summary of the method: as §3
Structure (SMILES),Ratio IC50 (Bel-7402),IC50 (NCI-H460) [µM],IC50 [1] [µM],IC50 [2] [µM],IC50 [3] [µM],IC50 [4] [µM],IC50 (SW-620) [µM],IC50 (MCF7) [µM],IC50 (MGC-803) [µM],IC50 (K562) [µM],IC50 [5] [µM]
C=C1C(=O)[C@]23[C@H](O)[C@H]1CC[C@H]2[C@@]12CO[C@]3(O)[C@@H](O)[C@@H]1C(C)(C)CC[C@@H]2O [ORIDONIN],2.38,17.1,7.48,21.7,17.8,4.67,6.26,–,–,–,–
O=C(O)CCCc1ccc(N(CCCl)CCCl)cc1 [CHLORAMBUCIL],2.14,–,49.3,–,106,–,–,80.5,134,60.1,49.3
C=C1C(=O)[C@]23[C@H](OC(=O)CCCc4ccc(N(CCCl)CCCl)cc4)[C@H]1CC[C@H]2[C@@]12CO[C@@]3(O)[C@@H](O)[C@@H]1C(C)(C)CC[C@@H]2O,6.73,4.81,1.43,7.26,9.62,2.28,2.7,1.32,2.02,2.28,1.43
C=C1C(=O)[C@]23[C@H](OC(=O)c4ccc(N(CCCl)CCCl)cc4)[C@H]1CC[C@H]2[C@@]12CO[C@@]3(O)[C@@H](O)[C@@H]1C(C)(C)CCC2=O,–,–,–,–,–,–,–,0.67,1.6,1.17,0.9
C=C1C(=O)[C@]23[C@H](OC(=O)CCCC(=O)N[C@@H](Cc4ccc(N(CCCl)CCCl)cc4)C(=O)OC)[C@H]1CC[C@H]2[C@@]12CO[C@@]3(O)[C@@H](O)[C@@H]1C(C)(C)CC[C@@H]2O,–,–,–,–,–,–,–,12.9,6.92,5.74,7.91
C=C1C(=O)[C@]23[C@H](OC(=O)CCC(=O)N[C@@H](Cc4ccc(N(CCCl)CCCl)cc4)C(=O)OC)[C@H]1CC[C@H]2[C@@]12CO[C@@]3(O)[C@@H](O)[C@@H]1C(C)(C)CC[C@@H]2OC(C)=O,–,–,–,–,–,–,–,3.63,4.71,1.73,2.56
C=C1C(=O)[C@]23[C@H](OC(=O)[C@H](Cc4ccc(N(CCCl)CCCl)cc4)NC=O)[C@H]1CC[C@H]2[C@@]12CO[C@@]3(O)[C@@H](O)[C@@H]1C(C)(C)CC[C@@H]2O,–,–,–,–,–,–,–,14.6,7.1,7.03,3.84
